Laboratory results reported in PMC7986984 (Brain, behavior, and immunity, 2020).
Read-outs that look alike come from different tables or passages of the source.

Experiments:
[1] = test system: THP-1 cells; assay: qPCR gene expression in THP-1 cells of the LPS-challenged coculture; format: cell-based, human; conditions: TMF-treated vs. untreated
[2] = molecular target: T1, aryl hydrocarbon receptor (AHR) (Homo sapiens, UniProt P35869); format: cell-based; conditions: for dependence of the beneficial / anti-inflammatory activity on AHR signaling: LPS-challenged coculture with AHR antagonist TMF; for anti-inflammatory effects (TEER, cytotoxicity, kynurenine, Il-1β gene expression), correlated to Cyp1a1 mRNA expression: LPS-treated coculture, two concentrations (Table S8)
T1 sequence (P35869 11-848): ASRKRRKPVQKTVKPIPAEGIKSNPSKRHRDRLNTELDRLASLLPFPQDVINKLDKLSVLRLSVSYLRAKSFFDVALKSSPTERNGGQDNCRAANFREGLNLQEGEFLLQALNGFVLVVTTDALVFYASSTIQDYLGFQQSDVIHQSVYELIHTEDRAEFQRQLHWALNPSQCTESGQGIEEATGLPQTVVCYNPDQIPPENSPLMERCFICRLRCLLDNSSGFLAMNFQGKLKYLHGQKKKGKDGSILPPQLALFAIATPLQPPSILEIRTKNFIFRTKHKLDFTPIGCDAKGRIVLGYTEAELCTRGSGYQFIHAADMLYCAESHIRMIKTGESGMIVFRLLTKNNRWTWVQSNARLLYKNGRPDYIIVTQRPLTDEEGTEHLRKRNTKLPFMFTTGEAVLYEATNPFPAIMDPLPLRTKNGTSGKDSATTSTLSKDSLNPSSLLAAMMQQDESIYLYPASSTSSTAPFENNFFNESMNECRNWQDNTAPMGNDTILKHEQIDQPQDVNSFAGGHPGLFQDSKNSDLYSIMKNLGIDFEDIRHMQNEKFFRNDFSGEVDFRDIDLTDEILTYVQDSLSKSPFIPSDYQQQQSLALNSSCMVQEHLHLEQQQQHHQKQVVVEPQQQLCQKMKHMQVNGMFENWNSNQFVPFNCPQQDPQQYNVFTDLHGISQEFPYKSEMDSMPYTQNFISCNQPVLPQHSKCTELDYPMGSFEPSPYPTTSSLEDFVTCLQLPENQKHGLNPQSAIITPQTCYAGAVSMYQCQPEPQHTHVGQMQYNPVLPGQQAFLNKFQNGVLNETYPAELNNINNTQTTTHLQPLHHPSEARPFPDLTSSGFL
Method in brief: (§1)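 Caco-2 grown 18 days on 8 μm transwells to TEER 500 ohm×cm2, set over THP-1 differentiated with PMA (15 nM, 48 h). Pretreatment 24 h with fermented supernatant (50 μL/1 mL) or metabolites (250 ng/mL), with or without AHR antagonist TMF. Challenge with LPS 1 μg/ml, IFN-γ and ATP in both compartments. Read-outs: TEER before and after; kynurenine by chemical assay, % control; IL-1β by ELISA, fold over untreated. n = 4 wells; t-test.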

[3] = format: in vivo, mice; conditions: male, mouse, plasma, po; for AUC: over 24 h
[4] = test system: Caco-2 / THP-1 coculture; assay: Transepithelial electrical resistance; format: cell-based, human; conditions: LPS +, TMF + (AHR antagonist); metabolites 250 ng/mL
Method in brief: as §1

[5] = test system: IL-1β; assay: IL-1β production; format: cell-based, human; conditions: LPS +, ELISA, metabolites 250 ng/mL
Method in brief: as §1

[6] = format: in vivo, mice; conditions: male, mouse, brain, po; for AUC: over 24 h; for Cmax: n = 6 +/- SEM
[7] = test system: Kynurenine; assay: Kynurenine production; format: cell-based, human; conditions: LPS +, metabolites 250 ng/mL
Method in brief: as §1

[8] = TMF −, fold change from untreated controls

Row | Tlr4 expression in TMF-treated cultures [1] | dependence of the beneficial / anti-inflammatory activity on AHR signaling [2] | AUC ([3]; Chronic BDPP) [ng·h/mL] | AUC ([3]; Chronic Synbiotic) [ng·h/mL] | Tmax ([3]; Chronic BDPP) [min] | Tmax ([3]; Chronic Synbiotic) [min] | AUC ([6]; Chronic BDPP) [ng·h/mL] | AUC ([6]; Chronic Synbiotic) [ng·h/mL] | Cmax ([6]; Chronic BDPP) [ng/mL] | Cmax ([6]; Chronic Synbiotic) [ng/mL] | Tmax ([6]; Chronic BDPP) [min] | Tmax ([6]; Chronic Synbiotic) [min] | SMILES | anti-inflammatory effects (TEER, cytotoxicity, kynurenine, Il-1β gene expression), correlated to Cyp1a1 mRNA expression [2] | TEER (% Control) [4] [% Control] | IL-1β(Fold Change) ([5]; TMF +) | IL-1β(Fold Change) [5, 8] | Kynurenine (% Change) ([7]; TMF +) | Kynurenine (% Change) ([7]; TMF −)
1 | suppressed | abrogated by TMF | 3760 | 4460 | 30 | 18 | 1350 | 1650 | 66.8 ± 4.7 | 108 ± 6.5 | 60 | 60 | O=C(O)Cc1ccc(O)cc1 [4-HPAA, 4-Hydroxyphenylacetic acid] | dose-dependent anti-inflammatory effects | 70.2 ± 2.0 | 9.8 ± 0.4τ ^** Fold Change | 5.2 ± 0.6τ Fold Change | 120.7 ± 7.9 | –
2 | suppressed | abrogated by TMF | 406 | 2170 | 30 | 18 | – | – | – | – | – | – | O=C(O)CCc1ccc(O)cc1 [4-HPPA, 3-(4-Hydroxyphenyl)propionic acid] | dose-dependent anti-inflammatory effects | 72.3 ± 2.0 | 9.1 ± 0.0τ ^** Fold Change | 6.4 ± 0.3τ Fold Change | 134.3 ± 3.2 | 102.0 ± 2.2τ % Change
3 | suppressed | abrogated by TMF | 52.8 | 51.4 | 18 | 18 | – | – | – | – | – | – | O=C(O)/C=C/c1ccc(O)c(O)c1 [CA, Caffeic acid] | dose-dependent anti-inflammatory effects | 73.2 ± 0.9 | 10.3 ± 0.3τ ^** Fold Change | 4.0 ± 0.3τ Fold Change | 144.1 ± 6.4 | 98.6 ± 7.7τ % Change
4 | – | independent of AHR signaling | 3.5 | 38.2 | 18 | 30 | 87.2 | 288 | 25.3 ± 9.6 | 23 ± 2.6 | 18 | 60 | O=c1c(O)c(-c2ccc(O)cc2)oc2cc(O)cc(O)c12 [KAMF, Kaempferol] | dose-dependent anti-inflammatory effects | 75.5 ± 2.1 | 10.1 ± 0.7τ Fold Change | 8.4 ± 0.2τ Fold Change | 131.7 ± 3.9 | 151.0 ± 3.7 % Change
